Screening data (PubChem)
Ecoli rRNA inh: inhibitors of bacterial rRNA selective over humanized ribosomes; E. coli WT GFP vs humanized-ribosome RFP mutants, fluorescence, 24 h; stronger effect = lower value; DMSO median 0, no signal -100; GFP signal change (wild-type ribosome), % (test concentration not listed); 1.6% of 350,000 active;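 active = significant combined selectivity score with lowered wild-type GFP, culture density cut under 30%, mutant RFP and density less affected; inactive = any of these conditions unmet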
ARNT TACC3 PPI: disruptors of human ARNT/TACC3 interaction | AlphaScreen His-ARNT PAS-B/GST-TACC3 binding, luminescence; TACC3 fragment carries E629A point mutation | 0.66% of 390,000 active | Q9Y6A5 | inhibition, % at 9.99 µM;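 active = mean inhibition of replicates at least 50% and at least half of replicates each reaching 50%; inconclusive = half or more replicates reach 50% but mean below 50%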;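 note: 0% = complete ARNT plus TACC3 wells and 100% = ARNT alone without TACC3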
ERAP1 inh: inhibitors of human ERAP1 aminopeptidase; Q9NZ08; AID 652197; recombinant ERAP1, Leu-AMC fluorescence, 60 min; 0.15% of 340,000 active; inhibition, % at 10.7 µM;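 active = mean replicate inhibition of at least 30%, or all replicates individually reaching that 30% level; inactive = mean below 30% and not every replicate reaching it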;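 note: 0% = neutral control wells and 100% = L-leucinethiol positive control wells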
S100A4 MyoIIA: blocks human S100A4 binding to myosin IIA peptide | AID 652163 | S100A4/TAMRA-MyoIIA peptide fluorescence polarization | inhibition, % at 10.7 µM | P26447 | 0.14% of 360,000 active;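 active = mean inhibition of at least 70% across replicates, with every replicate also reaching that level; inconclusive = mean inhibition reaches 70% but some replicates fall short; inactive = mean inhibition below 70%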
Target sequence (P26447 whole entry, looked up): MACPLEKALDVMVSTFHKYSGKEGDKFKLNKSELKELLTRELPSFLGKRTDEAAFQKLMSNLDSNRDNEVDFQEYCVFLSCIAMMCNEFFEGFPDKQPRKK
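Material: human S100A4 monomer with TAMRA-labelled myosin IIA peptide; buffer or medium: HEPES pH 7.2 with CaCl2, KCl, NaCl, DTT, Triton; compound dosing: one concentration per compound; schedule: 5 min incubation before reading; benchmarks: neutral control DMSO, positive control TFP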
Casp6 inh: inhibitors of human caspase-6; P55212; purified caspase-6, Z-VEID-R110 cleavage fluorescence; inhibition, % at 12.5 µM; 0.53% of 350,000 active; AID 686996;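 active = mean inhibition across replicates at least about 35%, with every replicate also reaching that limit, limit read from the data; inconclusive = only one of the two criteria met; inactive = neither criterion met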;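 note: 0% = median of neutral control wells and 100% = no fluorescence left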
Target sequence (P55212 24-179 limits assumed): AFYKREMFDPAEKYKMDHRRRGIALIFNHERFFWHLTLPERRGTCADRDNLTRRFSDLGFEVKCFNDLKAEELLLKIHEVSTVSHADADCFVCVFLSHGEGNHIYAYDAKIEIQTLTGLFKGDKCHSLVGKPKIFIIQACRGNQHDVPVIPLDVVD
Target sequence (P55212 194-293 limits assumed): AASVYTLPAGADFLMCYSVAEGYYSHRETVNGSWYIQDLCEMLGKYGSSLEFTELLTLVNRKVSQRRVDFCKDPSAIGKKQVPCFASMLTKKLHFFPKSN
PGC1a acetyl inh: PGC1a acetylation modulation, inhibitor mode; U2OS PGC1a acetylation, AlphaScreen anti-acetyl-lysine; with virally co-expressed GCN5 acetyltransferase; inhibition, % at 15.6 µM; 0.17% of 350,000 active; AID 651687;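 active = every replicate shows inhibition of at least 40%; inconclusive = mean inhibition at least 40% but some replicate below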;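 note: 0% = neutral control wells and 100% = positive control wells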
* hit, by the source's call; ? = inconclusive; nt = no result given. The list is not random: actives were taken first. Their share in the collection is about 2.4%.

SMILES | Ecoli rRNA inh | ARNT TACC3 PPI | ERAP1 inh | S100A4 MyoIIA | Casp6 inh | PGC1a acetyl inh
C[C@H]1CCn2cc(nn2)COCCNC1=O | 1 | nt | nt | nt | nt | nt
CCC(=O)Nc1ccc2c(c1)OC[C@H](C)N(CCc1ccccc1)C[C@H](C)[C@@H](OC)CN(C)C2=O | -9 | nt | -1 | 8 | 1 | -11
Cc1cccc(-c2n[nH]c(=S)n2/N=C/C=C/c2ccco2)c1 | -12 | 6 | 5 | -1 | 7 | nt
Cc1cccc(S(=O)(=O)N[C@@H]2CC[C@@H](CCNS(=O)(=O)c3ccccc3F)O[C@H]2CO)c1 | -7 | -13 | -2 | 1 | -2 | -4
CCCOC(=O)C[N+](C)(C)CCOC1CC2CCC1(C)C2(C)C (stereo unspecified) | -47* | 18 | nt | 2 | -2 | nt
CC(C)Cn1c(SCC(=O)N2CCN(S(=O)(=O)c3ccccc3)CC2)nc2ccccc21 | -32* | nt | 1 | 0 | 4 | -1
COc1ccc(S(=O)(=O)Nc2ccc3c(c2)CC(=O)N([C@@H](C)CO)C[C@@H](C)[C@H](CN(C)Cc2ccc(C(=O)O)cc2)O3)cc1 | 3 | nt | 0 | -5 | -2 | 1
COc1ccc(NC(=O)Nc2ccc3c(c2)C(=O)N([C@H](C)CO)C[C@@H](C)[C@H](CN(C)C(=O)NC2CCCCC2)OCCCC[C@@H](C)O3)cc1 | 1 | 5 | -2 | -10 | 0 | 3
C[C@H]1CN([C@@H](C)CO)C(=O)c2cc(NC(=O)NC3CCCCC3)ccc2O[C@H]1CN(C)C(=O)Nc1ccccc1 | 1 | -4 | 1 | -3 | 0 | 9
CCc1ccccc1NC(=O)CN(C)Cc1c(O)ccc2ccccc12 | -1 | 2 | -2 | 11 | 1 | nt
CC1=CCC2C(=O)N(c3cccc(C(=O)Nc4ccc(Cl)cc4)c3)C(=O)C2C1 (stereo unspecified) | -31 | -4 | 1 | -1 | 0 | -6
CCN(CC)c1ccc2nc3ccccc3[n+](CC)c2c1 | nt | 15 | nt | nt | nt | nt
O=[N+]([O-])/C=C\c1ccc(N2CCOCC2)cc1 | -19* | -6 | 2 | -1 | -1 | 5
COc1ccc(NC(=O)N(C)C[C@H]2OCCCC[C@@H](C)Oc3ccc(NS(=O)(=O)c4ccc(OC)cc4)cc3C(=O)N([C@@H](C)CO)C[C@@H]2C)cc1 | -1 | 20 | nt | nt | nt | 5
O=[N+]([O-])c1ccc(/C=N/NC(=S)Nc2ccc(Cl)cc2Cl)s1 | -19* | 15 | 2 | 5 | 1 | 2
CCC(=O)N1[C@@H]2Cn3c(ccc(-c4ccccc4)c3=O)[C@H]1[C@@H](C(=O)N1CCN(C)CC1)[C@@H]2CO | 1 | -1 | -1 | 6 | 4 | nt
FC(F)Oc1ccc(NC(=S)Nc2ccc3cn[nH]c3c2)cc1 | -25* | 4 | -1 | -2 | 8 | 21
O=[N+]([O-])c1ccccc1/C=C/C=N/Nc1nc(N2CCCCC2)nc(N2CCCCC2)n1 | 14 | 0 | 13 | -5 | 0 | -7
CN1CCCCC(NC(=O)COCc2ccccc2)C1=O (stereo unspecified) | -5 | nt | -3 | -1 | 38* | nt
CC=Cc1ccc2n(c1=O)C[C@@H]1[C@@H](CO)[C@H](C(=O)Nc3ccc(-c4ccccc4)cc3)[C@H]2N1C(C)=O (mixture of isomers) | -2 | nt | nt | -5 | nt | nt
COc1ccccc1-c1cnc2c(c1)C(=O)N([C@H](C)CO)C[C@H](C)[C@H](CN(C)C)O2 | -4 | -2 | 0 | 12 | 0 | 12
Nc1ccccc1-c1nc2ccccc2[nH]c1=O | 4 | -6 | 0 | 1 | -2 | nt
COc1ccc(Cn2cc(CN3CC(N4CCN(Cc5ccccc5F)CC4)CS3(=O)=O)nn2)cc1 (stereo unspecified) | -1 | nt | nt | -2 | 0 | nt
Cc1cccc(-c2nc(CCNC(=O)c3ccco3)cs2)c1 | -13 | nt | -5 | 2 | 42* | -9
COc1ccc(CN(C)C[C@H]2Oc3c(NC(=O)C4CCOCC4)cccc3C(=O)N([C@H](C)CO)C[C@@H]2C)cc1 | 0 | -3 | -3 | -4 | 2 | 3
SMILES | Ecoli rRNA inh | ARNT TACC3 PPI | ERAP1 inh | S100A4 MyoIIA | Casp6 inh | PGC1a acetyl inh
Cc1ccc2ccccc2c1CSc1nc(N)nc2c1ncn2CC(C)C | -30* | -5 | 3 | 8 | -1 | -14
C=C(C)C(=O)Nc1cccc(C2=NOC3(C2)C[C@H](C(N)=O)N(C(=O)/C=C/C)C3)c1 (stereo partly specified) | 2 | -7 | 0 | -5 | 53* | 2
Cn1ccnc1SCC(=O)c1ccc(O)cc1 | 7 | -3 | -3 | 3 | 3 | 2
O=C(Cc1ccccn1)NCC[C@H]1CC[C@@H](NC(=O)Nc2ccc(C(F)(F)F)cc2)[C@@H](CO)O1 | -2 | 0 | 0 | -17 | 1 | 102*
Cc1noc(C)c1NC(=O)N(C)C[C@@H]1Oc2c(NC(=O)c3ccc(-c4nccs4)cc3)cccc2C(=O)N([C@H](C)CO)C[C@H]1C | 2 | 31* | 0 | -2 | -2 | -1
Nc1nonc1-n1nnc(C(=O)N/N=C/c2cccc(Cl)c2)c1-c1cccs1 | -17* | -4 | -1 | -4 | 5 | 2
CN(CC(=O)Nc1cccc(F)c1)C(=O)CN1c2cccc3cccc(c23)S1(=O)=O | -40* | 1 | -5 | -2 | 9 | nt
O=C1OC2(c3ccccc31)c1ccccc1-c1ccccc12 | -8 | -2 | 0 | 4 | -2 | nt
O=C(CCl)Nc1cn(-c2ccccc2)nc1-c1ccc(F)cc1 | -24* | -5 | -2 | 6 | -5 | -19
C[C@@H]1CN([C@@H](C)CO)S(=O)(=O)c2ccc(C#Cc3ccccc3F)cc2O[C@H]1CN(C)CC1CCOCC1 | -9 | 13 | nt | -1 | nt | -6
COc1ccccc1-c1ccc2c(c1)[C@@H]1[C@@H](CCN1S(=O)(=O)c1cccc(F)c1)[C@H](CO)N2 | -1 | 16 | nt | nt | nt | -14
CC(C)n1c(=O)[nH][nH]c1=S | 28 | nt | 85* | 0 | 3 | 6
C[C@@H]1CN([C@H](C)CO)S(=O)(=O)c2ccc(-c3cccnc3)cc2O[C@@H]1CN(C)C(=O)CC1CC1 | 0 | 3 | -3 | 108* | 2 | 12
Cc1ccc(-c2cnc3c(c2)C(=O)N([C@@H](C)CO)C[C@H](C)[C@@H](CN(C)S(C)(=O)=O)O3)cc1 | 0 | 6 | -2 | -1 | 0 | -1
COc1ccc(S(=O)(=O)/N=C2/NC(=O)/C(=C/c3ccco3)S2)cc1 | -6 | 10 | 8 | -2 | 62* | nt
COc1ccc(C(=O)NCc2c(C)oc(C)c2C(=O)O)cc1 | 10 | -2 | 0 | -6 | -2 | -6
